Rows were chosen to be rich in hits. Some 3.7% of all compounds tested hit in one or more screens of this group.
KCNK3 block: human KCNK3 channel inhibition, primary screen; CHO-KCNK3 thallium flux, FluxOR fluorescence; stronger effect = lower value; O14649; AID 602410; B-score at 10 µM; 0.84% of 340,000 active;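 active means B-score under library mean minus 4 SD, starting fluorescence ratio at most library mean plus 5 SD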;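 further: more negative B-score means stronger inhibition of thallium flux through KCNK3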
hERG rescue: shields human hERG channel from block by proarrhythmic agents | Q12809 | CHO-hERG, FluxOR thallium flux, dofetilide IC70 present | activation (rescue from dofetilide block), less the hit threshold, % at 10 µM | 0.51% of 310,000 active;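 active means activation above the mean of controls blocked by dofetilide plus 5 SD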;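 further: thallium influx through hERG after potassium depolarization seen as dye fluorescence rise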
KCNQ1 act: potentiators or activators of human KCNQ1 potassium channel | P51787 | CHO-K1 KCNQ1, thallium flux FluxOR fluorescence; stronger effect = higher value | B-score at 10 µM | 0.35% of 310,000 active;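 active means fluorescence ratio B-score, a plate-corrected score, at least three library SD, with initial intensity B-score within 5 SD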
Target sequence (P51787 whole entry, looked up): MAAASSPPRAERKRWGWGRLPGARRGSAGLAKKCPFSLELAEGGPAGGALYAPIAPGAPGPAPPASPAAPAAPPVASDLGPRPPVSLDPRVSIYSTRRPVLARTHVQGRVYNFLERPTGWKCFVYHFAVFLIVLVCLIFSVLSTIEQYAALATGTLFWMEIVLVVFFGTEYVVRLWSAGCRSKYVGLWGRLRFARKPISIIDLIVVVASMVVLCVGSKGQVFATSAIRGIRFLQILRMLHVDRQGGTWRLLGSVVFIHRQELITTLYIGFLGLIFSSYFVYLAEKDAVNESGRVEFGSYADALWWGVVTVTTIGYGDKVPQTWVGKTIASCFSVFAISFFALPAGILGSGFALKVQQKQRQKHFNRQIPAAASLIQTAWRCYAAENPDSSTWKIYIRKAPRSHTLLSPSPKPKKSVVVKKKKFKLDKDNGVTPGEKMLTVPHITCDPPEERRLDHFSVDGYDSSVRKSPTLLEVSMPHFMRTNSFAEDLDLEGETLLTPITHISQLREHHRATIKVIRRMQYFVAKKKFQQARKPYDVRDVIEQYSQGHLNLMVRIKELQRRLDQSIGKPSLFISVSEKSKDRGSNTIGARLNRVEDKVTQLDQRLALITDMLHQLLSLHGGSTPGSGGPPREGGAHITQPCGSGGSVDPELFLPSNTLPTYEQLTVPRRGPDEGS
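Test system: CHO-K1 cells stably expressing KCNQ1 / Medium: assay buffer / Also added: depolarizing K+/Tl+ stimulus, K2SO4 and Tl2SO4 each 12.5 mM in 5x stock / Incubation: 90 min dye loading and 20 min compound exposure, both at room temperature / Signal: thallium influx via FluxOR fluorescence, kinetic imaging / Evaluation: B score of baseline-normalized fluorescence ratio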
KCNQ1 inh: human KCNQ1 channel inhibition. P51787. CHO-K1 KCNQ1, FluxOR thallium flux fluorescence; stronger effect = higher value. B-score at 10 µM. 1.3% of 310,000 active;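 active means compounds whose thallium flux B-score, printed positive for inhibition, exceeds three library SD while starting fluorescence stays within three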;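 further: channel opened by potassium depolarization with thallium stimulus after 20 min compound exposure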
KCNK9 block: inhibitors of human KCNK9 two-pore domain potassium channel; Q9NPC2; HEK293 KCNK9, FluxOR thallium flux fluorescence; stronger effect = lower value; B-score at 10 µM; 1.2% of 310,000 active; AID 488922;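 active means ratio B-score over 3 SD below the library mean, with starting fluorescence within 5 SD of its mean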;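 further: negative B-score means less thallium flux so channel inhibition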
Kir21 block: Kir2.1 (mouse) channel inhibition; HEK293-Kir2.1, FluxOR thallium flux fluorescence; stronger effect = lower value; B-score at 10 µM; 0.85% of 310,000 active;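 active means fluorescence ratio B-score at or below minus 3 SD of library scores, with starting-brightness B-score within 2 SD, cut at about -4.2 in these data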;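 further: channel flux triggered by added potassium and thallium sulfate stimulus; B-score of peak minus minimum fluorescence over baseline after thallium stimulus; more negative B-score means stronger Kir2.1 block with less thallium influx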
The depositor's hits bear a star; i = inactive; nt = no result given.

SMILES	KCNK3 block	hERG rescue	KCNQ1 act	KCNQ1 inh	KCNK9 block	Kir21 block
COC(=O)C(Cc1c[nH]c2ccccc12)NC(=O)C(C)C (configuration not stated)	i	-6	i	i	i	-1.1
Cc1cc(C)c(-c2c(O)c3cnn(-c4ccccc4)c3[nH]c2=O)c(C)c1	i	-4	i	i	i	-1.6
CCOC(=O)c1c(NC(C)=O)sc2c1CCC(C=O)=C2Sc1ccccc1	i	-16	i	i	-6.9*	-1.2
COc1ccc(CCC(C)NCc2ccc(C(F)(F)F)cc2)cc1 (configuration not stated)	i	-2	i	i	i	-2.7
CN(C)CCCNC(=S)NCC(c1ccc(Cl)cc1Cl)c1c[nH]c2ccccc12 (configuration not stated)	i	-14	i	i	i	-6.5*
COc1cc(/C=N/N=C(N)N)ccc1OCc1ccc(Cl)cc1	i	-32	i	13*	i	-8.2*
COc1ccc(CC(=O)Nc2nc(C(C)(C)C)cs2)cc1	i	1	i	i	i	-8.2*
CCOc1ncccc1C(=O)NNC(=O)c1ccccc1-n1cccc1	i	-8	i	i	i	0.04
COc1ccccc1/C=C1\SC(=S)N(CCC(=O)NNC(=O)c2ccccc2O)C1=O	i	-28	i	6*	i	1.5
Cc1c(CCOC(=O)CC23CC4CC(CC(C)(C4)C2)C3)sc[n+]1CC(=O)c1ccccc1	i	-18	i	11*	i	-2.3
COc1ccc(/C=N/NC(=O)c2cc(C(C)(C)C)[nH]n2)cc1COc1ccc(F)cc1F	i	-12	i	6*	i	0.83
CCc1cc2c(=O)c(-c3ccc4c(c3)OCCO4)coc2cc1OS(C)(=O)=O	i	-12	i	6*	i	-0.71
CCCCSC1=C(C#N)C(c2ccccc2C)CC(=O)N1 (configuration not stated)	i	-7	i	i	i	0.01
COc1ccc(NC(=S)N(CCc2c(C)[nH]c3ccccc23)Cc2ccco2)cc1	i	-4	i	i	i	-1.4
CN(C)S(=O)(=O)c1cc([N+](=O)[O-])ccc1N1CCCCCC1	i	-2	i	i	i	-4.6*
Cc1cc(C)c(C(=O)COC(=O)CCn2c(C)csc2=O)cc1C	i	-10	i	i	i	-4.5*
CC(=O)c1c(C)[nH]c(C(=O)NCCc2c[nH]c3ccccc23)c1C	i	-8	i	i	i	-0.37
Cn1nc(C(=O)NCc2ccccc2)c2c1-c1ccccc1S(=O)(=O)C2	i	-8	i	i	i	0.01
COc1cc(CC(=O)OCC(=O)N2C(C)CCCC2C)cc(OC)c1OC (configuration not stated)	i	0	i	i	i	0.35
O=C(O)C(Cc1ccccc1)N1C(=O)c2c(Cl)c(Cl)c(Cl)c(Cl)c2C1=O (configuration not stated)	i	-21	i	6*	i	-0.03
COc1cc2c(c(OC)c1O)C(=O)CO2	i	-4	i	i	i	0.37
CCCCC(=O)Nc1nc(C)c(-c2csc(Nc3cc(Cl)ccc3OC)n2)s1	i	-9	i	7*	-7.5*	0.02
O=C(NC(=S)Nc1ccc(N2CCCCC2)cc1)c1ccco1	i	5.6*	9*	i	i	0.85
COc1ccc(O)c(/C=N/NC(=O)CN2CCS(=O)(=O)CC2)c1	i	-4	i	i	i	0.85
O=c1c(-c2cccc3ccccc23)[n+]([O-])c2ccccc2n1O	i	9.5*	i	i	i	-0.38
COc1ccc(NC(=O)CCC(=O)c2cc(C)sc2C)cc1	i	nt	nt	nt	nt	nt
CN1CCCc2cc3c(C(F)(F)F)cc(=O)oc3nc21	i	-23	i	11*	i	-7.1

Screening data: PubChem BioAssay, Johns Hopkins Ion Channel Center
